Reference: ChEMBL document CHEMBL4265908, “Structure-activity and structure-property relationships of novel Nrf2 activators with a 1,2,4-oxadiazole core and their therapeutic effects on acetaminophen (APAP)-induced acute liver injury” (Eur J Med Chem, 2018)
Converted amounts (≈) assume the structure as drawn. The source made the active and inactive calls. The rule behind the calls is not given here.

Experiments:
[1] = biological target: T1, Nuclear factor erythroid 2-related factor 2 (Homo sapiens) (UniProt Q16236); test: Activation of Nrf2 in human HepG2-ARE-C8 cells assessed as induction of ARE-mediated luciferase activity at 0.01 uM after 24 hrs by luciferase reporter gene assay relative to control; format: cell-based
T1 sequence (whole entry): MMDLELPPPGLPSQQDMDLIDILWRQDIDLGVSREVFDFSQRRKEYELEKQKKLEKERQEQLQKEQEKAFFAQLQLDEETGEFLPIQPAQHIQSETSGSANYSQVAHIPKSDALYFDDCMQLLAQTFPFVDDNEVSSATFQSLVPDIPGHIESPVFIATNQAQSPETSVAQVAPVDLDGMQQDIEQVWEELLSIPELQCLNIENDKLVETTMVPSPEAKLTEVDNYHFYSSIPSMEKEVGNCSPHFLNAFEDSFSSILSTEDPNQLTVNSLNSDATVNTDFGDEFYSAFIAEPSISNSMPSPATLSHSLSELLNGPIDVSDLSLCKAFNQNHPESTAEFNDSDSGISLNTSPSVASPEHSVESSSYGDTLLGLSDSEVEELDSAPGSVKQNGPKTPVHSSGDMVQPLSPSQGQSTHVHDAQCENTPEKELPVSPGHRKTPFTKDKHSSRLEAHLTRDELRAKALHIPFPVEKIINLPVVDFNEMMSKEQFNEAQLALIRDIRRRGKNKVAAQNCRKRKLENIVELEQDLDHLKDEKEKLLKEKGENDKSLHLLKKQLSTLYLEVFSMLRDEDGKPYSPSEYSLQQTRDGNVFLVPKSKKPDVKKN
In short: (§1)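 HepG2-ARE-C8 cells stably carrying ARE-luciferase, grown in DMEM with 10% FBS at 37 °C and 5% CO2. Seeded at 5 × 10^4 cells/well, left overnight, then given compound diluted from a 10 mM DMSO stock for 24 h. Cells lysed and luciferase read as RLU. Inductivity = (RLUtest − RLUblank)/(RLUcontrol − RLUblank), with DMSO as control. Mean ± SEM of three experiments.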

[2] = Intrinsic aqueous solubility of the compound by potentiometric titration method; format: physicochemical
In short: (§2)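 Intrinsic aqueous solubility and logD at pH 7.4 determined by Avdeef-Bucher potentiometric titration on a pION Gemini Profiler.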

[3] = biological target: T1, Nuclear factor erythroid 2-related factor 2 (Homo sapiens); test: Activation of Nrf2 in human HepG2-ARE-C8 cells assessed as induction of ARE-mediated luciferase activity at 1 uM after 24 hrs by luciferase reporter gene assay relative to control; format: cell-based; in short: as §1
HepG2 = test: Cytotoxicity against human HepG2 cells at 80 uM after 24 hrs by MTT assay; format: cell-based; settings: hepg2, 24 h
[4] = Lipophilicity, log D of the compound at pH 7.4 by potentiometric titration method; format: physicochemical; settings: buffer; in short: as §2
[5] = biological target: T1, Nuclear factor erythroid 2-related factor 2 (Homo sapiens); test: Activation of Nrf2 in human HepG2-ARE-C8 cells assessed as induction of ARE-mediated luciferase activity at 40 uM after 24 hrs by luciferase reporter gene assay relative to control; format: cell-based; in short: as §1
[6] = biological target: T1, Nuclear factor erythroid 2-related factor 2 (Homo sapiens); test: Activation of Nrf2 in human HepG2-ARE-C8 cells assessed as induction of ARE-mediated luciferase activity at 0.1 uM after 24 hrs by luciferase reporter gene assay relative to control; format: cell-based; in short: as §1
[7] = biological target: T1, Nuclear factor erythroid 2-related factor 2 (Homo sapiens); test: Activation of Nrf2 in human HepG2-ARE-C8 cells assessed as induction of ARE-mediated luciferase activity at 80 uM after 24 hrs by luciferase reporter gene assay relative to control; format: cell-based; in short: as §1
[8] = biological target: T1, Nuclear factor erythroid 2-related factor 2 (Homo sapiens); test: Activation of Nrf2 in human HepG2-ARE-C8 cells assessed as induction of ARE-mediated luciferase activity at 20 uM after 24 hrs by luciferase reporter gene assay relative to control; format: cell-based; in short: as §1
L02 [9] = test: Hepatoprotective activity against APAP-induced cell injury in human LO2 cells assessed as increase in cell viability at 20 uM pretreated for 24 hrs followed by APAP treatment measured after 24 hrs by MTT assay; format: functional
In short: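 LO2 cells plated for 12 h and pretreated for 24 h with 5, 10 or 20 μM compound. One arm was first transfected with 50 nM Nrf2 siRNA before receiving 20 μM compound. Medium then replaced with medium containing 8 mM APAP for 24 h. Viability by MTT at A570. Mean ± SD of three experiments.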

[10] = biological target: T1, Nuclear factor erythroid 2-related factor 2 (Homo sapiens); test: Activation of Nrf2 in human HepG2-ARE-C8 cells assessed as induction of ARE-mediated luciferase activity at 0.2 uM after 24 hrs by luciferase reporter gene assay relative to control; format: cell-based
L02 [11] = test: Cytotoxicity against human LO2 cells up to 160 uM after 24 hrs by MTT assay; format: cell-based; settings: l02, 24 h
In short: (§3)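 LO2 cells plated for 12 h, then treated for 24 h with 0, 0.2, 2, 20, 40, 80 or 160 μM compound diluted in medium from a DMSO stock. MTT (5 mg/mL stock) added for 4 h, formazan dissolved in DMSO, A570 read. Viability computed from OD relative to DMSO control and blank. Mean ± SD of three experiments.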

[12] = biological target: T1, Nuclear factor erythroid 2-related factor 2 (Homo sapiens); test: Activation of Nrf2 in human HepG2-ARE-C8 cells assessed as induction of ARE-mediated luciferase activity at 0.02 uM after 24 hrs by luciferase reporter gene assay relative to control; format: cell-based
[13] = biological target: T1, Nuclear factor erythroid 2-related factor 2 (Homo sapiens); test: Activation of Nrf2 in human HepG2-ARE-C8 cells assessed as induction of ARE-mediated luciferase activity at 2 uM after 24 hrs by luciferase reporter gene assay relative to control; format: cell-based
L02 [14] = test: Cytotoxicity against human LO2 cells at 160 uM after 24 hrs by MTT assay; format: cell-based; settings: l02, 24 h; in short: as §3

Row | SMILES | Activity [1] | solubility [2] [µM] | Activity [3] | Activity (HepG2) | logD [4] | Activity [5] | Activity [6] | Activity [7] | Activity [8] | Activity (L02 [9]) | Activity [10] | Activity (L02 [11]) | Activity [12] | Activity [13] | Activity (L02 [14])
1 | Cc1ccc(-c2noc(-c3ccc(F)c(F)c3)n2)cc1 | 0.67 | 35 (≈ 9.53 µg/mL) | 1.85 | Non-Toxic | 4.16 | 6.62 | 1.22 | 10.2 | 2.51 | – | – | – | – | – | –
2 | CN(C)C=O | 0.82 | – | 1.1 | – | – | 2.97 | 1 | – | 1.65 | Active | – | – | – | – | –
3 | Fc1ccc(-c2nc(-c3ccc(-c4ccccc4)cc3)no2)cc1F | 1.15 | 16 (≈ 5.35 µg/mL) | 6.75 | Non-Toxic | 4.75 | 10.8 | 1.25 | 14.7 | 8.54 | – | – | – | – | – | –
4 | Cc1ccnc(-c2noc(-c3ccc(F)c(F)c3)n2)c1 | 0.63 | 220 (≈ 60.1 µg/mL) | 2.04 | Non-Toxic | 2.65 | 9.76 | 1.06 | 10.6 | 8.96 | – | – | – | – | – | –
5 | CC(C)(C)c1cc(O)ccc1O [E319] | – | – | – | – | – | 2.14 | – | 5.27 | 1.41 | Active | 1.25 | <= 7% | 1.18 | 1.24 | –
6 | Cc1cccc(-c2noc(-c3ccc(F)c(F)c3)n2)n1 | 1.16 | 200 (≈ 54.6 µg/mL) | 2.65 | Non-Toxic | 2.86 | 4.46 | 1.08 | 5.68 | 3.96 | – | – | – | – | – | –
7 | COc1cccc(-c2noc(-c3ccc(F)c(F)c3)n2)c1 | 1.63 | 86 (≈ 24.8 µg/mL) | 5.35 | Non-Toxic | 3.91 | 15.2 | 1.87 | 16.4 | 14.2 | – | – | – | – | – | –
8 | Fc1ccc(-c2nc(-c3ccc4nc[nH]c4c3)no2)cc1 | 1.57 | – | – | Non-Toxic | – | – | – | – | – | – | – | – | – | – | <= 20%
9 | Clc1ccc(-c2nc(-c3ccc4nc[nH]c4c3)no2)cc1 | 0.33 | – | 1.64 | Non-Toxic | – | 18.5 | 0.72 | 14.1 | 15.5 | – | – | – | – | – | –
10 | Fc1ccc(-c2nc(-c3cnccn3)no2)cc1F | 1.13 | – | 1.95 | Non-Toxic | – | 2.83 | 1.43 | 3.35 | 1.81 | – | – | – | – | – | –
11 | Fc1ccc(-c2nc(-c3ccc4ccccc4c3)no2)cc1F | 1.16 | – | 1.52 | Non-Toxic | – | 1.96 | 1.27 | 3.57 | 1.96 | – | – | – | – | – | –
12 | Fc1ccc(-c2nc(-c3ccc4nc[nH]c4c3)no2)c(F)c1 | 1.62 | – | 2.48 | Non-Toxic | – | 7.34 | 2.17 | 8.36 | 4.58 | – | – | – | – | – | –
13 | CC(C)(C)c1ccc(-c2noc(-c3ccc(F)c(F)c3)n2)cc1 | 1.35 | 91 (≈ 28.6 µg/mL) | 2.91 | Non-Toxic | 3.92 | 13.2 | 2.88 | 24 | 8.35 | – | – | – | – | – | –
14 | Clc1cccc(-c2nc(-c3ccc4nc[nH]c4c3)no2)c1 | 1.74 | – | 4.78 | Non-Toxic | – | 13.2 | 3.23 | 19.1 | 12.8 | – | – | – | – | – | –
15 | Fc1ccc(-c2nc(-c3ccc4nc[nH]c4c3)no2)cc1Br | 1.68 | – | 1.89 | Non-Toxic | – | 3.92 | 1.36 | 4.84 | 3.46 | – | – | – | – | – | –
16 | Fc1cc(F)c(-c2nc(-c3ccc4nc[nH]c4c3)no2)cc1F | 1.55 | – | 2.15 | Non-Toxic | – | 4.36 | 1.86 | 7.92 | 3.95 | – | – | – | – | – | –
17 | Brc1ccc(-c2nc(-c3ccc4nc[nH]c4c3)no2)cc1 | 0.22 | – | 0.87 | Non-Toxic | – | 3.44 | 0.25 | 2.75 | 13.4 | – | – | – | – | – | –
18 | Fc1ccc(-c2nc(-c3ccc4nc[nH]c4c3)no2)c(Cl)c1 | 0.68 | – | 4.22 | Non-Toxic | – | 14.7 | 2.98 | 18.3 | 11.8 | – | – | – | – | – | –
19 | Fc1ccc(-c2nc(-c3ncccn3)no2)cc1F | 0.92 | – | 1.07 | Non-Toxic | – | 2.95 | 1.06 | 5.82 | 2.05 | – | – | – | – | – | –
20 | Fc1ccc(-c2nc(-c3ccc4nc[nH]c4c3)no2)cc1F | 1.46 | 99 (≈ 29.5 µg/mL) | 12.3 | Non-Toxic | 3.3 | 42.6 | 6.21 | 49.9 | 24 | – | – | – | – | – | <= 20%
21 | Fc1cccc(-c2noc(-c3ccc(F)c(F)c3)n2)c1 | 0.92 | – | 2.05 | Non-Toxic | – | 3.45 | 1.81 | 5.46 | 2.76 | – | – | – | – | – | –
22 | Fc1cccc(-c2nc(-c3ccc4nc[nH]c4c3)no2)c1 | 1.21 | – | 4.49 | Non-Toxic | – | 12.4 | 2.69 | 14.1 | 8.83 | – | – | – | – | – | –
23 | Fc1ccc(-c2nc(-c3ccc(Br)cc3)no2)cc1F | 2.68 | 77 (≈ 26 µg/mL) | 4.49 | Non-Toxic | 3.91 | 12.2 | 3.78 | 18.2 | 8.65 | – | – | – | – | – | –
24 | Fc1ccc(-c2nc(-c3ccncc3)no2)cc1F | 1.08 | – | 1.07 | Non-Toxic | – | 1.72 | 1.62 | 2.88 | 1.29 | – | – | – | – | – | –
25 | Fc1ccc(-c2nc(-c3cccc4[nH]ccc34)no2)cc1F | 0.83 | – | 2.01 | Non-Toxic | – | 3.77 | 1.88 | 4.02 | 2.36 | – | – | – | – | – | –
26 | Fc1ccc(-c2nc(-c3ccccc3F)no2)cc1F | 3.85 | – | 4.25 | Non-Toxic | – | 5.91 | 3.96 | 6.95 | 4.85 | – | – | – | – | – | –
